Paper PMC3769689 (Journal of medicinal chemistry, 2013)
“Also recorded” adds a separate entry of the source. Blank lines part the entries; values can stand above or below the molecule they belong to.

Tests used:
mGlu3 [1] = biological target: T1, mGlu3 (Rattus norvegicus, UniProt P31422); assay: mGlu3 calcium mobilization assay; assay type: cell-based
mGlu3 [2] = biological target: T1, mGlu3; settings: cited from earlier work
[3] = mouse tissue distribution study; assay type: in vivo; settings: cassette, IP
Summary of the method: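 Mice received the test compounds together as a cassette by intraperitoneal injection. Plasma and brain tissue were then analysed by LC/MS/MS to measure compound exposure in each and derive the brain-to-plasma ratio.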

[4] = metabolite identification; assay type: in vitro ADME
mGlu3 [5] = biological target: T1, mGlu3; assay: progressive fold shift assay with glutamate; assay type: cell-based
rat IV PK = assay type: in vivo; settings: plasma
DAT = DAT (Homo sapiens, UniProt Q01959); assay: functional activity at DAT
[6] = human microsomal clearance; assay type: in vitro ADME
mGlu3 [7] = biological target: T1, mGlu3; assay: probe dependence, glutamate vs LY379268; assay type: cell-based; settings: glutamate vs LY379268 as agonist
mGlu7 = mGlu7 (Homo sapiens, UniProt Q14831); assay: mGluR selectivity, mGlu7; assay type: cell-based
mGlu4 = mGlu4 (Homo sapiens, UniProt Q14833); assay: mGluR selectivity, mGlu4; assay type: cell-based
mGlu6 = mGlu6 (Homo sapiens, UniProt O15303); assay: mGluR selectivity, mGlu6; assay type: cell-based
rat microsomal clearance = assay type: in vitro ADME; settings: for Rat CLHEP: predicted hepatic clearance in vitro; for Rat CLHEP / CLint scaled at 1 µM: rat; for CLint scaled at 1 µM: microsomes
mGlu1 = mGlu1 (Homo sapiens, UniProt Q13255); assay: mGluR selectivity, mGlu1; assay type: cell-based
5-HT2B = 5-HT2B (Homo sapiens, UniProt P41595); assay: functional activity at 5-HT2B
mGlu8 = mGlu8 (Homo sapiens, UniProt O00222); assay: mGluR selectivity, mGlu8; assay type: cell-based
mGlu5 = mGlu5 (Homo sapiens, UniProt P41594); assay: mGluR selectivity, mGlu5; assay type: cell-based
in vivo rat PK = settings: 10 mg/kg

T1 sequence (P31422 23-879): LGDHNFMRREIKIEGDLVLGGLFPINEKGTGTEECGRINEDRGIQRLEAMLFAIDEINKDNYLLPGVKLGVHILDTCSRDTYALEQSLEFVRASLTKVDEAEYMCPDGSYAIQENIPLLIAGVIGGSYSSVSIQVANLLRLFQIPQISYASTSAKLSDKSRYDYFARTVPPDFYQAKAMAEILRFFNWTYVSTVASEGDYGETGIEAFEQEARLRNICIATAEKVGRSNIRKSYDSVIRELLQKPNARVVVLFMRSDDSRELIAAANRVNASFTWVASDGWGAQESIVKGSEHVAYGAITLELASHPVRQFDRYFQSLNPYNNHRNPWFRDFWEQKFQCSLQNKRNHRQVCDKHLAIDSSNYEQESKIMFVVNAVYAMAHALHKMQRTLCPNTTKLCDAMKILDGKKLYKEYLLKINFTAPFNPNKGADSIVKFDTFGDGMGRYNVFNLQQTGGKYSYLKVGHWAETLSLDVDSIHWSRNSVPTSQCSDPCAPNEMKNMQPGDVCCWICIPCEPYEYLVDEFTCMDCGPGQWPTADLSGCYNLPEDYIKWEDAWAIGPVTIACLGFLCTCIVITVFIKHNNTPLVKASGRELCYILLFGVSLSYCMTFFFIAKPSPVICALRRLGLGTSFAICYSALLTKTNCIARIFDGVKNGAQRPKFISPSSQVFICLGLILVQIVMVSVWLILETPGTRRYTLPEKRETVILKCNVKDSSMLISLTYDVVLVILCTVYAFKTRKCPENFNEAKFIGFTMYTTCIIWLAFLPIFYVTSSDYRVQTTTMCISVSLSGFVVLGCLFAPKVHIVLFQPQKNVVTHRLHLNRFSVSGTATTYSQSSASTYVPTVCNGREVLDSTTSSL
DAT, sequence (Q01959 whole entry): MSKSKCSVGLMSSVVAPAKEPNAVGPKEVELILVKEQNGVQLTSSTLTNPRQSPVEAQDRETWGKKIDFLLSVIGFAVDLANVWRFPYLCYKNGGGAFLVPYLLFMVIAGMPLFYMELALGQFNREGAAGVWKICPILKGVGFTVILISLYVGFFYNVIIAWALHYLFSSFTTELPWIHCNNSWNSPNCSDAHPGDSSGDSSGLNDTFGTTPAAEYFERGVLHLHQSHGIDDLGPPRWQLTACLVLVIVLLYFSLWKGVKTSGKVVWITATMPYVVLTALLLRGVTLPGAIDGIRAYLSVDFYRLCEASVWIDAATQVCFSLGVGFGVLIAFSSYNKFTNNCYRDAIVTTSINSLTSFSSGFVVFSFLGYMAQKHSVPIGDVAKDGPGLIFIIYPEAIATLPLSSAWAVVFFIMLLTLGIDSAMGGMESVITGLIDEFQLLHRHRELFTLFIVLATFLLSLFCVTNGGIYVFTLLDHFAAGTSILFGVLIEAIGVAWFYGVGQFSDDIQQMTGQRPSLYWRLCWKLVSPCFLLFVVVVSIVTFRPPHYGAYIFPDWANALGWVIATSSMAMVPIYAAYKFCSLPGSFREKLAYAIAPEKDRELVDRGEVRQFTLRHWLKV
mGlu8, sequence (O00222 34-908): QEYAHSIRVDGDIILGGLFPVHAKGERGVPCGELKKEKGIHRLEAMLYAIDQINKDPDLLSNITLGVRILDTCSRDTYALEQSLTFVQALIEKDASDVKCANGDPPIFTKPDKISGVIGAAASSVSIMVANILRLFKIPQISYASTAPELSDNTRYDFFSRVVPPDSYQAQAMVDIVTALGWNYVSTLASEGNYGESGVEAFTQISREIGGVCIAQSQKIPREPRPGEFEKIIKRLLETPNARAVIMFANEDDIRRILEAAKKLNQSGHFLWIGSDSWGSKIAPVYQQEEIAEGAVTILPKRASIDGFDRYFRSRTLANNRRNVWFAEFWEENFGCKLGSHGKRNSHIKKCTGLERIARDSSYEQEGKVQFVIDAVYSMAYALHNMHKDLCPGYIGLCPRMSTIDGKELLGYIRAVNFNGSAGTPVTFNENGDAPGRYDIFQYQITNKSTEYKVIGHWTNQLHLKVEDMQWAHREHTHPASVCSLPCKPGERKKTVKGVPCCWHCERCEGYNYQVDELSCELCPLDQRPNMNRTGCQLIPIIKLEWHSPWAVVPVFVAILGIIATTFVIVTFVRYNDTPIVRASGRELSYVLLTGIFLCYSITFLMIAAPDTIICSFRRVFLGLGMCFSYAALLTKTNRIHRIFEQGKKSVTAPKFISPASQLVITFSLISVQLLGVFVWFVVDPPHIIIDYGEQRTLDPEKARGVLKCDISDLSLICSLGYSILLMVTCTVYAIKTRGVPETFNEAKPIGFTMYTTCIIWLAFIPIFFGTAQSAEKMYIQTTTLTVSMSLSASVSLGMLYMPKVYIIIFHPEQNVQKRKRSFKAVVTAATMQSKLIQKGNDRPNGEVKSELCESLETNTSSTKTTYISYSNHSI
5-HT2B, sequence (P41595 whole entry): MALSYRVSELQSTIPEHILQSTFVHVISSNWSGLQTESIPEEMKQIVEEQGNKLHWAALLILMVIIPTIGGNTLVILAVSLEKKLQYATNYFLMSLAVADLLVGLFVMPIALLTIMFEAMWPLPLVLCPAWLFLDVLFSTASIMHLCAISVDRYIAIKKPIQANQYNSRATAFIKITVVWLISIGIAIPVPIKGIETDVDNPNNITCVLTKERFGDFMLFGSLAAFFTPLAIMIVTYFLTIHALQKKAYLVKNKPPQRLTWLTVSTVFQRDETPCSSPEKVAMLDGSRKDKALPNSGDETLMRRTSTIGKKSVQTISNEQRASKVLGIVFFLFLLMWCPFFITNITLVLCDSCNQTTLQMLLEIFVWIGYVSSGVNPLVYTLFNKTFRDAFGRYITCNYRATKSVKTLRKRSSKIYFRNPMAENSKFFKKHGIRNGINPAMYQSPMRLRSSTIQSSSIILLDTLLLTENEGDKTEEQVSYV
mGlu5, sequence (P41594 21-1212): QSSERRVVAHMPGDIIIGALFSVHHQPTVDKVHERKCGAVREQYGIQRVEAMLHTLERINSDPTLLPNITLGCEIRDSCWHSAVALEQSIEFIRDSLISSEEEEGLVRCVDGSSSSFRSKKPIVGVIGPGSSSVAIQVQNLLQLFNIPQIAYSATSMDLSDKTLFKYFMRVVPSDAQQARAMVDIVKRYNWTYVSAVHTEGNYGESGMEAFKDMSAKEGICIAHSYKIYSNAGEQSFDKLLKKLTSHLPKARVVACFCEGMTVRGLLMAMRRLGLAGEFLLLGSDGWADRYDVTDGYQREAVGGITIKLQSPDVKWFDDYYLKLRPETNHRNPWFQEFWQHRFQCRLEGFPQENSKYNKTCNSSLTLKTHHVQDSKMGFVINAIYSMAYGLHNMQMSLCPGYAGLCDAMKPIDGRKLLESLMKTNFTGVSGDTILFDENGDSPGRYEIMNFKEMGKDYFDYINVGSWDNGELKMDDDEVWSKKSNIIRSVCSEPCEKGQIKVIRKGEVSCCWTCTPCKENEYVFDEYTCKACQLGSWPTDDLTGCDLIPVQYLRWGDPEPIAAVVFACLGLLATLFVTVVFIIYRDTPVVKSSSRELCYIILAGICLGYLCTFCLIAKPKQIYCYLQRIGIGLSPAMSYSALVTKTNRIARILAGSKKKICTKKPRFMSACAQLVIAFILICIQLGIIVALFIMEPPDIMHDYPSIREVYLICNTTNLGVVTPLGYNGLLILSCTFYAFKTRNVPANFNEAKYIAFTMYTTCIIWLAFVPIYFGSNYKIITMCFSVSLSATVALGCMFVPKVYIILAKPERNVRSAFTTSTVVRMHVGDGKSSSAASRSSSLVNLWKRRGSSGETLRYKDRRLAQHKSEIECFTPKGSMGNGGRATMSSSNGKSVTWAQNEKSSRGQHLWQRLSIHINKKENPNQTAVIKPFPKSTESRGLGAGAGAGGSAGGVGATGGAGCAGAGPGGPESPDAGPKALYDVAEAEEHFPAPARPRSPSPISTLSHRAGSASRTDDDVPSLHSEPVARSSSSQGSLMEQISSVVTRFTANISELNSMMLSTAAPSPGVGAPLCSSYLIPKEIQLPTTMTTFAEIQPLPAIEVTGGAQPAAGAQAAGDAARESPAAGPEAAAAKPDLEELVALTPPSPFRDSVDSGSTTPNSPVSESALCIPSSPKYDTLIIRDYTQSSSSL
mGlu7, sequence (Q14831 35-915): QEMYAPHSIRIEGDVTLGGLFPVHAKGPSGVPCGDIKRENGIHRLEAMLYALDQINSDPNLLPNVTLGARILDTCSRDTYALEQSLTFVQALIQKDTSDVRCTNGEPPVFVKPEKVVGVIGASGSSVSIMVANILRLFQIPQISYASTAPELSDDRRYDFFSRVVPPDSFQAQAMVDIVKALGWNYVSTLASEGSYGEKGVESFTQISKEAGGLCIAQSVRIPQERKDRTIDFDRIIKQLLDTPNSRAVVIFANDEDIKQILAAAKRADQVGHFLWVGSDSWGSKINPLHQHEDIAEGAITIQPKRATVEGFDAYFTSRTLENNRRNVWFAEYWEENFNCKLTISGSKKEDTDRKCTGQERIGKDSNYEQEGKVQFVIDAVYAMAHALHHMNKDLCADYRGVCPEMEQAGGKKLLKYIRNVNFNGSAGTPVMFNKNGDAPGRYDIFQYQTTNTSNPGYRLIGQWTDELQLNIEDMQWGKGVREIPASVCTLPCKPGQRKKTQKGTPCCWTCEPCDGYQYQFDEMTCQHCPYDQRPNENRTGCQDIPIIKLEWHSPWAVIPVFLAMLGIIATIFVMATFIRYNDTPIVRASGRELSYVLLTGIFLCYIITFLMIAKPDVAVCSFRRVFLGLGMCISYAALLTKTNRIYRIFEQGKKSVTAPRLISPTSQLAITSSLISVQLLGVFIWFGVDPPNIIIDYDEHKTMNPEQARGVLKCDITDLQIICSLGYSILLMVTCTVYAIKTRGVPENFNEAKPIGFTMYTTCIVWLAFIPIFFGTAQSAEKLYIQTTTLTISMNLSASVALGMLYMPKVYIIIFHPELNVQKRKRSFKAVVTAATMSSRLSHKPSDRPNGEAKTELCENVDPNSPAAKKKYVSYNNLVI

Compound: COc1ccc(C#Cc2ccc(C(=O)N3CCC[C@@H](CO)C3)cc2)cc1 [compound 3]
selectivity vs. mGlu2 (mGlu3 [2]): > 15 fold

Compound: COc1ccc(C#Cc2ccc(C(=O)N3CCC[C@@H](O)C3)c(F)c2)cc1 [compound 9]
BrainAUC [3]: 3.37 µM | plasmaAUC [3]: 3.71 µM | major metabolite [4]: P450-mediated O-demethylation | mode of antagonism with respect to glutamate (mGlu3 [5]): non-competitive antagonism; also recorded: non-competitive decrease in the EC80 | Vd (rat IV PK): 0.21 L/kg | clearance (rat IV PK): 5.2 mL/min/kg | functional activity at DAT (DAT): no functional activity | Human CLHEP ([6]; predicted hepatic clearance in vitro, human): 18.9 mL/min/kg | stability in human microsomes ([6]; words): unstable | probe dependence (mGlu3 [7]): no differences; also recorded: equipotent and efficacious | IC50 (mGlu7): > 30 µM | IC50 (mGlu4): > 30 µM | IC50 (mGlu6): > 30 µM | Rat CLHEP (rat microsomal clearance): 54.1 mL/min/kg | CLint scaled at 1 µM (rat microsomal clearance): 239 mL/min/kg | stability in rat microsomes (rat microsomal clearance; words): unstable | mGlu3 NAM activity (in words) (mGlu3 [1]): sub-micromolar | IC50 (mGlu1): > 30 µM | functional activity at 5-HT2B (5-HT2B): no functional activity | IC50 (mGlu8): > 30 µM | IC50 (mGlu5): > 30 µM | Brain AUC0-6 (in vivo rat PK; IP, 0-6 h): 9.6 µM·h | Kp (in vivo rat PK; brain and plasma, ip): 0.3 | AUC(0-t) (in vivo rat PK; plasma, ip): 33.1 µM·h

Compound: [2H]C([2H])([2H])Oc1ccc(C#Cc2ccc(C(=O)N3CCC[C@@H](O)C3)cc2)cc1 [compound 11]
Vd (rat IV PK): 0.21 L/kg | clearance (rat IV PK): 3.3 mL/min/kg | Rat CLHEP (rat microsomal clearance): 40.7 mL/min/kg | CLint scaled at 1 µM (rat microsomal clearance): 97.3 mL/min/kg

Compound: [2H]C([2H])([2H])Oc1ccc(C#Cc2ccc(C(=O)N3CCC[C@@H](O)C3)c(F)c2)cc1 [compound 12]
Vd (rat IV PK): 0.18 L/kg | clearance (rat IV PK): 2.9 mL/min/kg | Rat CLHEP (rat microsomal clearance): 35.9 mL/min/kg

Compound: COc1ccc(C#Cc2ccc(C(=O)N3CCC[C@@H](O)C3)cc2)cc1 [8d]
Vd (rat IV PK): 0.22 L/kg | clearance (rat IV PK): 6.2 mL/min/kg | Rat CLHEP (rat microsomal clearance): 52.7 mL/min/kg | CLint scaled at 1 µM (rat microsomal clearance): 214 mL/min/kg

More lines, now with the values ahead:

mGlu3 NAM activity (in words) (mGlu3 [1]): lost
Compound: COc1ccc(C#Cc2ccc(C(=O)N3CCCC(OC)C3)cc2)cc1 (centres unmarked) [8b]

mGlu3 NAM activity (in words) (mGlu3 [1]): sub-micromolar
Compound: COc1ccc(C#Cc2ccc(C(=O)N3CCC[C@@H](O)C3)cc2F)cc1 [compound 10]
